Source: ChEMBL document CHEMBL4689842, “EUbOPEN Chemogenomics Library wave 1” (2021)

Test system: HEK-293T
Experiment: Multiplex assay against HEK293T;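 on Population Tubulin-Different-Phenotype (%): share of the cells with healthy nuclei that show this phenotype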
Assay type: toxicity, cell-based
Conditions: human
Outline: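 Compound was added to live cells that had been stained at seeding with Hoechst33342, BioTracker Green Microtubule Cytoskeleton Dye, MitoTracker Red and Annexin V Alexa Fluor 680, and imaging followed on a CQ1 microscope at 37°C and 5% CO2. CellPathfinder machine-learning gating divided cells into Hoechst high-intensity objects or normal cells, normal cells into healthy, pyknosed or fragmented nuclei, and pyknosed cells into mitotic or apoptotic. Tubulin, mitochondrial-mass and membrane-permeability phenotypes are per cents of healthy-nucleus cells.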

[1] = 12 h, 1 µM, compound concentration 1 uM, replicate 1
[2] = 12 h, 1 µM, compound concentration 1 uM, replicate 2
[3] = 12 h, 10 µM, compound concentration 10 uM, replicate 1
[4] = 12 h, 10 µM, compound concentration 10 uM, replicate 2
[5] = 24 h, 1 µM, compound concentration 1 uM, replicate 1
[6] = 24 h, 1 µM, compound concentration 1 uM, replicate 2
[7] = 24 h, 10 µM, compound concentration 10 uM, replicate 1
[8] = 24 h, 10 µM, compound concentration 10 uM, replicate 2
[9] = 48 h, 1 µM, compound concentration 1 uM, replicate 1
[10] = 48 h, 1 µM, compound concentration 1 uM, replicate 2
[11] = 48 h, 10 µM, compound concentration 10 uM, replicate 1
[12] = 48 h, 10 µM, compound concentration 10 uM, replicate 2

Question: Which results are given for CCCc1cc(C)[nH]c(=O)c1CNC(=O)c1cc(-c2ccc(N3CCN(C(C)C)CC3)nc2)cc2c1cnn2C(C)C?
Answer: Population Apoptotic (%) [1]: 63%; Population Fragmented Nuclei (%) [1]: 13%; Population Healthy Nuclei (%) [1]: 25%; Population Hoechst High Intensity Objects (%) [1]: 13%; Population Membrane Permeable-Phenotype (%) [1]: 9%; Population Mitochondria Different-Phenotype (%) [1]: 97%; Population Mitotic Cells (%) [1]: 36%; Population Normal (%) [1]: 86%; Population Pyknosed Nuclei (%) [1]: 60%; Population Tubulin-Different-Phenotype (%) [1]: 86%; Total Cell Count [1]: 193; Population Apoptotic (%) [2]: 51%; Population Fragmented Nuclei (%) [2]: 4%; Population Healthy Nuclei (%) [2]: 27%; Population Hoechst High Intensity Objects (%) [2]: 3%; Population Membrane Permeable-Phenotype (%) [2]: 3%; Population Mitochondria Different-Phenotype (%) [2]: 87%; Population Mitotic Cells (%) [2]: 48%; Population Normal (%) [2]: 96%; Population Pyknosed Nuclei (%) [2]: 67%; Population Tubulin-Different-Phenotype (%) [2]: 94%; Total Cell Count [2]: 200; Population Apoptotic (%) [3]: 94%; Population Fragmented Nuclei (%) [3]: 9%; Population Healthy Nuclei (%) [3]: 20%; Population Hoechst High Intensity Objects (%) [3]: 20%; Population Membrane Permeable-Phenotype (%) [3]: 2%; Population Mitochondria Different-Phenotype (%) [3]: 97%; Population Mitotic Cells (%) [3]: 5%; Population Normal (%) [3]: 79%; Population Pyknosed Nuclei (%) [3]: 69%; Population Tubulin-Different-Phenotype (%) [3]: 89%; Total Cell Count [3]: 231; Population Apoptotic (%) [4]: 96%; Population Fragmented Nuclei (%) [4]: 5%; Population Healthy Nuclei (%) [4]: 12%; Population Hoechst High Intensity Objects (%) [4]: 8%; Population Membrane Permeable-Phenotype (%) [4]: 11%; Population Mitochondria Different-Phenotype (%) [4]: 94%; Population Mitotic Cells (%) [4]: 3%; Population Normal (%) [4]: 91%; Population Pyknosed Nuclei (%) [4]: 82%; Population Tubulin-Different-Phenotype (%) [4]: 100%; Total Cell Count [4]: 151; Population Apoptotic (%) [5]: 79%; Population Fragmented Nuclei (%) [5]: 11%; Population Healthy Nuclei (%) [5]: 26%; Population Hoechst High Intensity Objects (%) [5]: 17%; Population Membrane Permeable-Phenotype (%) [5]: 4%; Population Mitochondria Different-Phenotype (%) [5]: 97%; Population Mitotic Cells (%) [5]: 20%; Population Normal (%) [5]: 82%; Population Pyknosed Nuclei (%) [5]: 62%; Population Tubulin-Different-Phenotype (%) [5]: 97%; Total Cell Count [5]: 190; Population Apoptotic (%) [6]: 57%; Population Fragmented Nuclei (%) [6]: 2%; Population Healthy Nuclei (%) [6]: 52%; Population Hoechst High Intensity Objects (%) [6]: 3%; Population Membrane Permeable-Phenotype (%) [6]: 6%; Population Mitochondria Different-Phenotype (%) [6]: 94%; Population Mitotic Cells (%) [6]: 42%; Population Normal (%) [6]: 96%; Population Pyknosed Nuclei (%) [6]: 45%; Population Tubulin-Different-Phenotype (%) [6]: 94%; Total Cell Count [6]: 239; Population Apoptotic (%) [7]: 91%; Population Fragmented Nuclei (%) [7]: 15%; Population Healthy Nuclei (%) [7]: 16%; Population Hoechst High Intensity Objects (%) [7]: 19%; Population Mitochondria Different-Phenotype (%) [7]: 96%; Population Mitotic Cells (%) [7]: 8%; Population Normal (%) [7]: 80%; Population Pyknosed Nuclei (%) [7]: 68%; Population Tubulin-Different-Phenotype (%) [7]: 77%; Total Cell Count [7]: 236; Population Apoptotic (%) [8]: 98%; Population Fragmented Nuclei (%) [8]: 4%; Population Healthy Nuclei (%) [8]: 20%; Population Hoechst High Intensity Objects (%) [8]: 14%; Population Membrane Permeable-Phenotype (%) [8]: 3%; Population Mitochondria Different-Phenotype (%) [8]: 100%; Population Mitotic Cells (%) [8]: 1%; Population Normal (%) [8]: 85%; Population Pyknosed Nuclei (%) [8]: 74%; Population Tubulin-Different-Phenotype (%) [8]: 81%; Total Cell Count [8]: 151; Population Apoptotic (%) [9]: 75%; Population Fragmented Nuclei (%) [9]: 19%; Population Healthy Nuclei (%) [9]: 46%; Population Hoechst High Intensity Objects (%) [9]: 9%; Population Membrane Permeable-Phenotype (%) [9]: 0%; Population Mitochondria Different-Phenotype (%) [9]: 96%; Population Mitotic Cells (%) [9]: 24%; Population Normal (%) [9]: 90%; Population Pyknosed Nuclei (%) [9]: 33%; Population Tubulin-Different-Phenotype (%) [9]: 86%; Total Cell Count [9]: 241; Population Apoptotic (%) [10]: 69%; Population Fragmented Nuclei (%) [10]: 6%; Population Healthy Nuclei (%) [10]: 68%; Population Hoechst High Intensity Objects (%) [10]: 2%; Population Membrane Permeable-Phenotype (%) [10]: 1%; Population Mitochondria Different-Phenotype (%) [10]: 77%; Population Mitotic Cells (%) [10]: 30%; Population Normal (%) [10]: 97%; Population Pyknosed Nuclei (%) [10]: 25%; Population Tubulin-Different-Phenotype (%) [10]: 91%; Total Cell Count [10]: 327; Population Apoptotic (%) [11]: 95%; Population Fragmented Nuclei (%) [11]: 20%; Population Healthy Nuclei (%) [11]: 10%; Population Hoechst High Intensity Objects (%) [11]: 28%; Population Membrane Permeable-Phenotype (%) [11]: 5%; Population Mitochondria Different-Phenotype (%) [11]: 94%; Population Mitotic Cells (%) [11]: 4%; Population Normal (%) [11]: 71%; Population Pyknosed Nuclei (%) [11]: 68%; Population Tubulin-Different-Phenotype (%) [11]: 61%; Total Cell Count [11]: 241; Population Apoptotic (%) [12]: 98%; Population Fragmented Nuclei (%) [12]: 5%; Population Healthy Nuclei (%) [12]: 31%; Population Hoechst High Intensity Objects (%) [12]: 27%; Population Membrane Permeable-Phenotype (%) [12]: 2%; Population Mitochondria Different-Phenotype (%) [12]: 100%; Population Mitotic Cells (%) [12]: 1%; Population Normal (%) [12]: 72%; Population Pyknosed Nuclei (%) [12]: 62%; Population Tubulin-Different-Phenotype (%) [12]: 55%; Total Cell Count [12]: 148
